# Data from ChEMBL document CHEMBL4130628, “Identification and Pharmacological Profile of an Indane Based Series of Ghrelin Receptor Full Agonists” (J Med Chem, 2018).
# Activity calls are given as the source filed them. The calls are words filed in the database; no cut-off is given here.
# Key:
# [1] = Drug level in human liver microsomes treated with 1-Methyl-N-[(1S,2S)-1-{[(2S)-4-methylmorpholine-2-carbonyl]-amino}-2,3-dihydro-1H-inden-2-yl]-1H-indole-5-carboxamide by LC-MS/MS method; type: ADME, microsome
# [2] = 1-octanol/aqueous buffer distribution coefficient, log D of compound at pH 7.4; type: physicochemical; settings: 1-octanol/aqueous buffer, read-out: logD
# [3] = Drug level in rat hepatocytes treated with 1-Methyl-N-[(1S,2S)-1-{[(2S)-4-methylmorpholine-2-carbonyl]-amino}-2,3-dihydro-1H-inden-2-yl]-1H-indole-5-carboxamide by LC-MS/MS method; type: ADME, cell-based, Hepatocyte
# [4] = biological target: T1, Growth hormone secretagogue receptor type 1 (Homo sapiens, UniProt Q92847); assay: Agonist activity at human GHS receptor assessed as intracellular myo-IP1 secretion after 90 mins by HTRF analysis; type: functional, cell-based; settings: read-out: EC50
# [5] = Oral bioavailability in Beagle dog at 2 mg/kg after 24 hrs by LC-MS/MS analysis; type: ADME, organism-based, Canis lupus familiaris; settings: in vivo
# Method in brief: (§1)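 Male/female beagles (2–5 y, 12–15 kg) were fasted overnight. IV: about 1 mg/Kg as a 15-min infusion to two animals, in 5% DMSO/95% SBE-β-CD (30% w/v) adjusted to pH 7.5. PO: about 2 mg/Kg by gavage, in the same vehicle or 0.5% HPMC/0.1% Tween 80 suspension. Jugular blood was drawn 0.03–24 h (IV) or 0.17–24 h (PO). K2-EDTA plasma analysed by LC-MS/MS.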
# [6] = Ratio of unbound drug level in brain to plasma in Beagle dog at 1 mg/kg, iv or 2 mg/kg, po after 24 hrs by LC-MS/MS analysis; type: ADME, organism-based, Canis lupus familiaris; settings: read-out: K(p,uu,brain)
# Canis familiaris [7] = assay: Increase in plasma IGF1 level in Beagle dog at 4 mg/kg, po measured after 4 to 7 hrs post dose by ELIS; type: functional, organism-based; settings: Canis lupus familiaris
# Method in brief: (§2)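 Dog blood taken before dosing and at 15, 30, 45 min and 1, 2, 4, 7, 12, 24 h post dose into K2EDTA tubes. Centrifuged at 4°C; plasma frozen below -80°C until IGF-1 analysis.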
# [8] = Efflux ratio of apparent permeability across basolateral to apical over apical to basolateral side in human Caco2 cells; type: ADME, cell-based; settings: Caco-2
# Method in brief: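 Caco-2 monolayers; Papp measured in both directions at pH 7.4 (units 1E-6 cm/s). Efflux ratio taken as Papp basolateral-to-apical divided by Papp apical-to-basolateral.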
# [9] = Half life in Beagle dog at 2 mg/kg, po after 24 hrs by LC-MS/MS analysis; type: ADME, organism-based, Canis lupus familiaris; settings: in vivo; method in brief: as §1
# [10] = Apparent permeability across basolateral to apical side in human Caco2 cells at pH 7.4; type: ADME, cell-based; settings: Caco-2, pH 7.4
# [11] = Volume of distribution in Beagle dog at 1 mg/kg, iv or 2 mg/kg, po after 24 hrs by LC-MS/MS analysis; type: ADME, organism-based, Canis lupus familiaris; settings: in vivo; method in brief: as §1
# [12] = Apparent permeability across apical to basolateral side in human Caco2 cells at pH 7.4; type: ADME, cell-based; settings: Caco-2, pH 7.4
# [13] = Clearance in Beagle dog at 1 mg/kg, iv or 2 mg/kg, po after 24 hrs by LC-MS/MS analysis; type: ADME, organism-based, Canis lupus familiaris; settings: in vivo; method in brief: as §1
# [14] = biological target: T1, Growth hormone secretagogue receptor type 1; assay: Displacement of human [125I]-ghrelin from GHS-R1a (unknown origin) expressed in HEK293 cell membranes after 1 hr by radioligand binding assay; settings: read-out: IC50
# [15] = Apparent intrinsic permeability across apical to basolateral side in human Caco2 cells at pH 6.5; type: ADME, cell-based; settings: Caco-2, pH 6.5
# Cytochrome P450 2C19 [16] = biological target: T2, Cytochrome P450 2C19 (Homo sapiens, UniProt P33261); assay: Inhibition of CYP2C19 (unknown origin); type: ADME
# [17] = Protein binding in rat plasma; type: ADME, cell-free; settings: read-out: PPB (converted)
# Cytochrome P450 1A2 = biological target: T3, Cytochrome P450 1A2 (Homo sapiens, UniProt P05177); assay: Inhibition of CYP1A2 (unknown origin); type: ADME
# T3 sequence (P05177 whole entry): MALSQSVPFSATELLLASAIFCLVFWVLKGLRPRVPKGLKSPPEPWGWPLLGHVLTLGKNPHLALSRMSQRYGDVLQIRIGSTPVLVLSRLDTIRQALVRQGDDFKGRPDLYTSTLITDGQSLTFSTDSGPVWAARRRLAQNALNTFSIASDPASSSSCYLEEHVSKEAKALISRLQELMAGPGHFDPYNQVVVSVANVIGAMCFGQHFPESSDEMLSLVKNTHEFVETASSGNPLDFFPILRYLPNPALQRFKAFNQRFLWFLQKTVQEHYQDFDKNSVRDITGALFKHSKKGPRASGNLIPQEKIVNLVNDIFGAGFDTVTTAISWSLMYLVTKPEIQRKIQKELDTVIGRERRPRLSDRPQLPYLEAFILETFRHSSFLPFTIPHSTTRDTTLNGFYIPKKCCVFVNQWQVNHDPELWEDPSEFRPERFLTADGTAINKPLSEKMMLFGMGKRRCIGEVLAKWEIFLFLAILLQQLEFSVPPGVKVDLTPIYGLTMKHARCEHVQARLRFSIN
# Cytochrome P450 2C19 [18] = biological target: T2, Cytochrome P450 2C19; assay: Drug metabolism assessed as CYP2C19 (unknown origin)-mediated hydroxylation of methyl group of indole; type: ADME
# [19] = Fraction absorbed in Beagle dog at 2 mg/kg, po after 24 hrs by LC-MS/MS analysis; type: ADME, organism-based, Canis lupus familiaris; settings: in vivo, read-out: Fabs
# [20] = Protein binding in human plasma; type: ADME, cell-free; settings: read-out: PPB (converted)
# [21] = Intrinsic clearance in rat liver microsomes; type: ADME, microsome; settings: read-out: CLH
# [22] = Protein binding in dog plasma; type: ADME, cell-free, Canis lupus familiaris; settings: read-out: PPB (converted)
# Rattus norvegicus = assay: Renal clearance in Han-Wister rat at 1 mg/kg, iv bolus or 2 mg/kg, po after 24 hrs by LC-MS/MS analysis; type: ADME, organism-based; settings: in vivo
# Cytochrome P450 2D6 = Cytochrome P450 2D6 (Homo sapiens, UniProt P10635); assay: Inhibition of CYP2D6 (unknown origin); type: ADME
# [23] = biological target: Voltage-gated inwardly rectifying potassium channel KCNH2 (Homo sapiens, UniProt Q12809); assay: Inhibition of human ERG expressed in CHO cells; type: cell-based
# Method in brief: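 hERG currents recorded from CHO cells expressing hERG.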
# [24] = Drug elimination in Beagle dog urine by LC-MS/MS analysis; type: ADME, Canis lupus familiaris; settings: read-out: Drug excretion
# [25] = Intrinsic clearance in human liver microsomes; type: ADME, microsome; settings: read-out: CLH
# [26] = Time dependent inhibition of CYP450 in human liver microsomes; type: ADME
# Mu-type opioid receptor [27] = biological target: T4, Mu-type opioid receptor (Homo sapiens, UniProt P35372); assay: Agonist activity at mu1-opioid receptor (unknown origin) by cell-based assay
# Cytochrome P450 2C9 = Cytochrome P450 2C9 (Homo sapiens, UniProt P11712); assay: Inhibition of CYP2C9 (unknown origin); type: ADME
# [28] = Solubility of compound; type: physicochemical
# [29] = Clearance in Han-Wister rat at 1 mg/kg, iv bolus or 2 mg/kg, po after 24 hrs by LC-MS/MS analysis; type: ADME, organism-based; settings: Han-Wistar, in vivo
# Method in brief: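 Male Han Wistar rats (7–8 weeks, 200–300 g). IV bolus of about 1 mg/Kg via tail vein to two animals, in 5% DMSO/95% SBE-β-CD (30% w/v), pH 7.5. Oral dose of about 2 mg/Kg in the same vehicle. Jugular blood collected from pre-dose to 24 h. K2-EDTA plasma kept at -75±15 °C and analysed by LC-MS/MS.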
# Mu-type opioid receptor [30] = biological target: T4, Mu-type opioid receptor; assay: Agonist activity at mu1-opioid receptor (unknown origin)
# Cytochrome P450 3A4 = Cytochrome P450 3A4 (Homo sapiens, UniProt P08684); assay: Inhibition of CYP3A4 (unknown origin); type: ADME
# Canis familiaris [31] = assay: Increase in plasma IGF1 level in Beagle dog at 8 mg/kg, po measured after 24 hrs post dose by ELIS; type: functional, organism-based; settings: Canis lupus familiaris; method in brief: as §2
# [32] = Intrinsic clearance in dog liver microsomes; type: ADME, Canis lupus familiaris, microsome; settings: read-out: CLH
# Canis familiaris [33] = species: Canis familiaris; assay: Drug metabolism in Beagle dog assessed as hydroxylation of 5-methyl of indole ring by LC-MS/MS analysis; type: ADME, organism-based, Canis lupus familiaris; settings: in vivo
# Hepatocyte [34] = assay: Stability in rat hepatocytes assessed as formation of iminium ions by LC-MS/MS method; type: ADME, cell-based
# Hepatocyte [35] = assay: Stability in rat hepatocytes assessed as formation of aldehyde adducts by LC-MS/MS method; type: ADME, cell-based
# [36] = Stability in human liver microsomes assessed as formation of iminium ions by LC-MS/MS method; type: ADME, microsome
# [37] = Stability in human liver microsomes assessed as formation of aldehyde adducts by LC-MS/MS method; type: ADME, microsome
# [38] = Drug metabolism in rat hepatocytes assessed as 1-Methyl-N-((1S,2S)-1-((S)-morpholine-2-carboxamido)-2,3-dihydro-1H-inden-2-yl)-1H-indole-5-carboxamide formation by LC-MS/MS method; type: ADME, cell-based, Hepatocyte
# [39] = Drug metabolism in human liver microsomes assessed as 1-Methyl-N-((1S,2S)-1-((S)-morpholine-2-carboxamido)-2,3-dihydro-1H-inden-2-yl)-1H-indole-5-carboxamide formation by LC-MS/MS method; type: ADME, microsome
# T1 sequence (Q92847 whole entry): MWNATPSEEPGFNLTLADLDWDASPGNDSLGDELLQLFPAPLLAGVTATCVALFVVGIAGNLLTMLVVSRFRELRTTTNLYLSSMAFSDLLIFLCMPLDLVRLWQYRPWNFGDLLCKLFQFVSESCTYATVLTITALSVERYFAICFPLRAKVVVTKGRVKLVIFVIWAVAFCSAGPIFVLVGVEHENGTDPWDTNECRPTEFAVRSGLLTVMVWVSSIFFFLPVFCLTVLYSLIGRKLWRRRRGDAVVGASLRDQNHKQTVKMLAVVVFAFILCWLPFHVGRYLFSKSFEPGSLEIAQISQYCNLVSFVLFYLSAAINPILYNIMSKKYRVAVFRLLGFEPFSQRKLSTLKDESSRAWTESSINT
# T4 sequence (P35372 whole entry): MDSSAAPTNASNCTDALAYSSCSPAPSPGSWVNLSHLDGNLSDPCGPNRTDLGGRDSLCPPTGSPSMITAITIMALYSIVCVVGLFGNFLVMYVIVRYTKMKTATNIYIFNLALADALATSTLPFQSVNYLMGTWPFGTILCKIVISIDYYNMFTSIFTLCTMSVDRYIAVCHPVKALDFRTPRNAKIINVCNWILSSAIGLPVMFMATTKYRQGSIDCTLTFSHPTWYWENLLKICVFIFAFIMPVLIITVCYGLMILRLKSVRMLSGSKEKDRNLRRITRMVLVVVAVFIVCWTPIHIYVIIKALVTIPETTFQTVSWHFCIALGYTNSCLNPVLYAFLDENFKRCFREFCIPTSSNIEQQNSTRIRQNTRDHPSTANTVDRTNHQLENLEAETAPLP
# T2 sequence (P33261 whole entry): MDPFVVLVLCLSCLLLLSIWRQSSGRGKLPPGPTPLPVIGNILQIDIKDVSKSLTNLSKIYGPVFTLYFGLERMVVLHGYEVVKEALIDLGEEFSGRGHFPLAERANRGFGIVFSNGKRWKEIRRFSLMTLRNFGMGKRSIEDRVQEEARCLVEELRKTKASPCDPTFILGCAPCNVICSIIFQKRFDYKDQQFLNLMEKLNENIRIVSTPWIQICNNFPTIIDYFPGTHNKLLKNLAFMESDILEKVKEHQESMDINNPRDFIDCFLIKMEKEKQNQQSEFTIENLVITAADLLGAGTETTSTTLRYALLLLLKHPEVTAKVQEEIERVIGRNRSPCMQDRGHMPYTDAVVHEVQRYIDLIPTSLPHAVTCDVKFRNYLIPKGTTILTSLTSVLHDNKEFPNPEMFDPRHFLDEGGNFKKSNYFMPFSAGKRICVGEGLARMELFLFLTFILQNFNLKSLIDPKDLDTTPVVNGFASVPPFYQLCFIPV
# Chain of Cytochrome P450 2D6 (P10635 whole entry): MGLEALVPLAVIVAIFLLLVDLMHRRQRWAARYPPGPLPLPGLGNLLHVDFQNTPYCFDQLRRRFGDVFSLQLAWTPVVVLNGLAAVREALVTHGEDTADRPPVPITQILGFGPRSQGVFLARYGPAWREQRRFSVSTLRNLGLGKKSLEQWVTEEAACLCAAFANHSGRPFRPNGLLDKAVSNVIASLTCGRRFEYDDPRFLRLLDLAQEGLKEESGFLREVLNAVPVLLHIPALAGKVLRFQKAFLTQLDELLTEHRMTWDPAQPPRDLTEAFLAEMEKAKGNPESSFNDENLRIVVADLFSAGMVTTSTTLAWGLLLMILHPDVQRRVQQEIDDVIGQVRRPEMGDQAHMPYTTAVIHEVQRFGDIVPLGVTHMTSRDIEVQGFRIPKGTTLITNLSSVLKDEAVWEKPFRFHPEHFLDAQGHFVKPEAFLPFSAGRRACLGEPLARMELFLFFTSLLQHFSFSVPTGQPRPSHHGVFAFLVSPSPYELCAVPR
# Chain of Cytochrome P450 3A4 (P08684 whole entry): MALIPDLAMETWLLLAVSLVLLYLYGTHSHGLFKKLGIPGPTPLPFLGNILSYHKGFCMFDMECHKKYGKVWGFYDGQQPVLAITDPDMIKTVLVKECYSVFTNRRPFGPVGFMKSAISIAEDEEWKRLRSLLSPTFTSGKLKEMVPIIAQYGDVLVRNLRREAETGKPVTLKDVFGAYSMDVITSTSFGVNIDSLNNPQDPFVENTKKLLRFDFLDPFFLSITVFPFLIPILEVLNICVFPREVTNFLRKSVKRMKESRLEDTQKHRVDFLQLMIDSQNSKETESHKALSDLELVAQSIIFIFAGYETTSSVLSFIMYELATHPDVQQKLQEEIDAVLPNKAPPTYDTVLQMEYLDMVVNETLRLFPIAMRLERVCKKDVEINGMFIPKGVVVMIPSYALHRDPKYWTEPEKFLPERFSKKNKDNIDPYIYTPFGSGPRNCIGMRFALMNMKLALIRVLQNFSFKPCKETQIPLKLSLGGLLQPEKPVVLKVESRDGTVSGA
# Chain of Voltage-gated inwardly rectifying potassium channel KCNH2 (Q12809 whole entry): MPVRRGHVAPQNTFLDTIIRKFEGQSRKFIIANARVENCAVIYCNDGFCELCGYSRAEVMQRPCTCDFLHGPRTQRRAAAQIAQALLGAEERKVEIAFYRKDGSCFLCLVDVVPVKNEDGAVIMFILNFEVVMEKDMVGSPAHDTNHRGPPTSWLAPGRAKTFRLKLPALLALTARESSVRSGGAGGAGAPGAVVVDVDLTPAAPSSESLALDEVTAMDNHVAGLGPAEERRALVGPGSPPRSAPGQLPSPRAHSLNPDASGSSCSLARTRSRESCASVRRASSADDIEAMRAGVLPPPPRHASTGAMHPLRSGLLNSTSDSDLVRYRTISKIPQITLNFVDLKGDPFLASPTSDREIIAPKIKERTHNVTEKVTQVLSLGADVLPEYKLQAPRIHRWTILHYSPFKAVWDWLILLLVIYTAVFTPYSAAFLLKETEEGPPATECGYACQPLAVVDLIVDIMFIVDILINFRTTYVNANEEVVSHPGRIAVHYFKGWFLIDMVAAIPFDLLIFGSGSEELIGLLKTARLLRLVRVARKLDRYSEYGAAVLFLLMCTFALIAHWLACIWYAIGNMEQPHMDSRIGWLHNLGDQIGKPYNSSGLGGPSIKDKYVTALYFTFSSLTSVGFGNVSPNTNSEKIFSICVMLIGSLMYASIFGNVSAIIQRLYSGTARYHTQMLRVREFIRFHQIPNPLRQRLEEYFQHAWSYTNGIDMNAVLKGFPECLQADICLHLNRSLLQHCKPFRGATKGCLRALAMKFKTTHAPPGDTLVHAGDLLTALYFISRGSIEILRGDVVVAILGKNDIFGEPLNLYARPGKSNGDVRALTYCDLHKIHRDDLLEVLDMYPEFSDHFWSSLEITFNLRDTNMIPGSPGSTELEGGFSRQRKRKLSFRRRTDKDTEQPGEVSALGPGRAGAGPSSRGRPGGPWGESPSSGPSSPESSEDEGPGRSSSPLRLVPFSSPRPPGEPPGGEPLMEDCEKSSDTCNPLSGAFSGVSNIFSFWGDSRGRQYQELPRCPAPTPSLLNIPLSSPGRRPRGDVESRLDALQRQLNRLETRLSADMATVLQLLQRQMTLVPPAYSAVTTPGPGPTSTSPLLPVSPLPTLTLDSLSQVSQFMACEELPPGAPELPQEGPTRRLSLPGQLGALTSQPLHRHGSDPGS
# Chain of Cytochrome P450 2C9 (P11712 whole entry): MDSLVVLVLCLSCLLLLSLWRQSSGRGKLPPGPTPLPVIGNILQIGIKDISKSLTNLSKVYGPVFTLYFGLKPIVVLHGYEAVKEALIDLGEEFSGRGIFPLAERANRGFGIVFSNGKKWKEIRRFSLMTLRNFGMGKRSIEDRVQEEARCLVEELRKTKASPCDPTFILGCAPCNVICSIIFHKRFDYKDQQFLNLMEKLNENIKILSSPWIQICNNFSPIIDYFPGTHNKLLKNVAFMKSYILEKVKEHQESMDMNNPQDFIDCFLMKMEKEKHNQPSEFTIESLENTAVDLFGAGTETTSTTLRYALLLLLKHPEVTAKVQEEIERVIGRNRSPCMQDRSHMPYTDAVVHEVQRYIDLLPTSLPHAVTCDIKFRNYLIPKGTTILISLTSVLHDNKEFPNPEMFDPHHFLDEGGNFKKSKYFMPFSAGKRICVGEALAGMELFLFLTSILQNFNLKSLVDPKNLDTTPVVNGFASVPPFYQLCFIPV
smiles,measurement,setting,value
Cn1ccc2cc(C(=O)N[C@H]3Cc4ccccc4[C@@H]3NC(=O)[C@@H]3CNCCO3)ccc21,Drug metabolism,[1],Metabolite_Detected
same,logD,[2],1.8
same,Drug metabolism,[3],Metabolite_Detected
same,EC50,[4],52 nM
Cc1ccc2[nH]c(C(=O)N[C@H]3Cc4ccccc4[C@@H]3NC(=O)[C@@H]3CN(C)CCO3)cc2c1,bioavailability,[5],39%
same,Kp uu at 24 h,[6],0.292
same,Activity,Canis familiaris [7],Active
same,efflux ratio,[8],0.5
same,half-life,[9],1.2 h
same,Papp B→A,[10],7.5 ×10⁻⁶ cm/s
same,logD,[2],3.7
same,Vd,[11],2.1 L/kg
same,Papp A→B,[12],15.3 ×10⁻⁶ cm/s
same,clearance,[13],28 mL/min/kg
same,IC50,[14],14 nM
same,EC50,[4],1.4 nM
same,Papp A→B,[15],44.4 ×10⁻⁶ cm/s
CN(C)CCNC(=O)[C@H]1c2ccccc2C[C@@H]1NC(=O)c1cc2ccccc2[nH]1,bioavailability,[5],9 to 13%
same,IC50,Cytochrome P450 2C19 [16],> 20000 nM
same,fraction unbound,[17],0.96
same,IC50,Cytochrome P450 1A2,> 20000 nM
same,Drug metabolism,Cytochrome P450 2C19 [18],Metabolite_Detected
same,Fa at 24 h,[19],20%
same,fraction unbound,[20],0.88
same,Kp uu at 24 h,[6],< 0.02
same,microsomal CLint,[21],48 µL/min/mg
same,fraction unbound,[22],0.92
same,CL,Rattus norvegicus,> 5%
same,efflux ratio,[8],67.2
same,IC50,Cytochrome P450 2D6,> 20000 nM
same,half-life,[9],13.2 to 16.6 h
same,Papp B→A,[10],17.7 ×10⁻⁶ cm/s
same,IC50,[23],31600 nM
same,dose excreted,[24],2%
same,logD,[2],2.4
same,Vd,[11],4.8 to 5.8 L/kg
same,microsomal CLint,[25],4 to 9 µL/min/mg
same,TDI,[26],Not Active
same,Papp A→B,[12],0.6 ×10⁻⁶ cm/s
same,IC50,Mu-type opioid receptor [27],234 nM
same,IC50,Cytochrome P450 2C9,> 20000 nM
same,solubility,[28],100 µM
same,clearance,[29],170 mL/min/kg
same,clearance,[13],18.8 to 26 mL/min/kg
same,IC50,[14],4 nM
same,IC50,Mu-type opioid receptor [30],79.4 nM
same,EC50,[4],2 nM
same,Papp A→B,[15],< 2.4 ×10⁻⁶ cm/s
same,IC50,Cytochrome P450 3A4,> 20000 nM
same,Activity,Canis familiaris [31],Active
same,microsomal CLint,[32],9 µL/min/mg
same,Drug metabolism,Canis familiaris [33],Metabolite_Detected
CN1CCO[C@H](C(=O)N[C@H]2c3ccccc3C[C@@H]2NC(=O)c2ccc3c(ccn3C)c2)C1,Stability,Hepatocyte [34],Unstable
same,Stability,Hepatocyte [35],Unstable
same,Stability,[36],Unstable
same,logD,[2],2.6
same,Stability,[37],Unstable
same,Drug metabolism,[38],Metabolite_Detected
same,Drug metabolism,[39],Metabolite_Detected
same,IC50,[14],241 nM
same,EC50,[4],21 nM
